What was measured:
[1] = Ratio of flux ratio in pig LLC cells expressing MDR1 to flux ratio on pig LLC-PK1 cells; type: ADME, cell-based, Sus scrofa
Method in brief: (§1)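 LLC-PK1 and LLC-MDR1 monolayers, 5 days post-seeding, preincubated 2 h at 37 °C in HBSS/10 mM HEPES. Compound added apically or basally, 2 h at 37 °C; opposite side assayed by LC-MS. Papp = Q/t/C0/A; FR = Papp(b→a)/Papp(a→b); corrected FR = FR(LLC-MDR1)/FR(LLC-PK1).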

[2] = system: LLC-PK1; assay: Flux ratio of permeability from apical to basolateral to basolateral to apical side in pig LLC-PK1 cells after 2 hrs; type: ADME, cell-based, Sus scrofa; details: llc-pk1, 2 h; method in brief: as §1
[3] = Flux ratio of permeability from apical to basolateral to basolateral to apical side in pig LLC cells expressing MDR1 after 2 hrs; type: ADME, cell-based, Sus scrofa; method in brief: as §1
[4] = target: T1, Orexin receptor type 2 (Homo sapiens, UniProt O43614); assay: Displacement of [125I]-orexin-A from human OX2 receptor expressed in CHO cells after 30 mins by liquid scintillation counting analysis; type: cell-based
T1 sequence (O43614 whole entry): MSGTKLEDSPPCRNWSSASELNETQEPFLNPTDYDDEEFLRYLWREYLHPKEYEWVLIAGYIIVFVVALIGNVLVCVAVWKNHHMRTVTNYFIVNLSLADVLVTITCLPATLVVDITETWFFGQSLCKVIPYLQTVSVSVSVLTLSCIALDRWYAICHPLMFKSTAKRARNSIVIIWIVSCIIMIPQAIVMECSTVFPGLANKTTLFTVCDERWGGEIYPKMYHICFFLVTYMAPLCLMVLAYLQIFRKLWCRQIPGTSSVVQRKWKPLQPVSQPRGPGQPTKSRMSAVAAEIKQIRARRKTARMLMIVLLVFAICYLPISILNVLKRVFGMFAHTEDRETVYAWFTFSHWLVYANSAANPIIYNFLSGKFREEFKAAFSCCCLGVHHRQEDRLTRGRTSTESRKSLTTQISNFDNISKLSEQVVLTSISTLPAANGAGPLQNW
Method in brief: (§2)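 CHO membranes expressing human OX1R or OX2R (5 μg protein) incubated 30 min at rt with compound and [125I]-orexin A (2 nM stock) in HEPES buffer pH 7.5 with MgCl2, CaCl2, BSA. Nonspecific binding with 10 μM orexin A. Wells washed with HEPES/525 mM NaCl and DPM counted. % inhibition from test, control and nonspecific counts; mean of three wells.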

[5] = target: T2, Orexin/Hypocretin receptor type 1 (Homo sapiens, UniProt O43613); assay: Displacement of [125I]-orexin-A from human OX1 receptor expressed in CHO cells after 30 mins by liquid scintillation counting analysis; type: cell-based; method in brief: as §2
T2 sequence (O43613 whole entry): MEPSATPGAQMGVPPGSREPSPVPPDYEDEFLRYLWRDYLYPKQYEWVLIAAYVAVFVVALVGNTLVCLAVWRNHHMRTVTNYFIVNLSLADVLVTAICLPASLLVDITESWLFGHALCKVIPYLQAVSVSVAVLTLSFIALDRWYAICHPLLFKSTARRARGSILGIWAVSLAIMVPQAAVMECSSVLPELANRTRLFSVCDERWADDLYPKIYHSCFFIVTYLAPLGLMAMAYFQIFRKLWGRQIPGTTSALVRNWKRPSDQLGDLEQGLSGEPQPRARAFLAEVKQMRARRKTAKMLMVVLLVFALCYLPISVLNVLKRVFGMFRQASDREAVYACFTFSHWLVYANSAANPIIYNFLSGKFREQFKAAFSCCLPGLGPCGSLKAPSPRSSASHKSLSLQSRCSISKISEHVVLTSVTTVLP

[6] = system: Brain; assay: Drug uptake in rhesus monkey brain at 115.5 MBq, iv by PET analysis in presence of tariquidar; type: ADME, organism-based, Macaca mulatta; details: in vivo
[7] = system: Hippocampus; assay: Drug uptake in rhesus monkey hippocampus at 115.5 MBq, iv after >30 seconds by PET analysis; type: ADME, organism-based, Macaca mulatta; details: in vivo
Method in brief: (§3)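 A single rhesus monkey, thiamylal induction then 1.5% isoflurane; 90 min 3D dynamic PET after transmission scan; [11C] tracer bolus via crural vein (115.5 MBq at baseline; 87.7 MBq after tariquidar 8 mg/kg iv over 10 min, 0.25 h before). ROIs on individual MRI; decay-corrected %SUV.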

[8] = Drug uptake in rhesus monkey cerebellum at 115.5 MBq, iv after >30 seconds by PET analysis; type: ADME, organism-based, Macaca mulatta; details: in vivo; method in brief: as §3
[9] = Drug uptake in rhesus monkey neocortex at 115.5 MBq, iv after >30 seconds by PET analysis; type: ADME, organism-based, Macaca mulatta; details: in vivo; method in brief: as §3
[10] = Drug uptake in rhesus monkey cerebellum at 115.5 MBq, iv after 30 seconds by PET analysis; type: ADME, organism-based, Macaca mulatta; details: in vivo, 0.5 min; method in brief: as §3
[11] = system: Hippocampus; assay: Drug uptake in rhesus monkey hippocampus at 115.5 MBq, iv after 30 seconds by PET analysis; type: ADME, organism-based, Macaca mulatta; details: in vivo, 0.5 min; method in brief: as §3
[12] = system: Thalamus; assay: Drug uptake in P-gp-knockout rat thalamus at 78.7 to 189.8 MBq, iv after 90 mins by PET analysis in presence of 10 mg/kg, po unlabeled compound; type: ADME, organism-based; design: dose 10 mg/kg, route oral; details: in vivo, 1.5 h
Method in brief: (§4)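 Male Mdr1a-knockout rats (410−500 g) under 1.5% isoflurane at 37 °C; [11C] tracer 78.7−189.8 MBq by tail vein. 90 min list-mode microPET scan with filtered back-projection; ROIs drawn on MRI template; decay-corrected %ID/mL, n = 3. Blocking: unlabeled compound 10 mg/kg po in 5% DMSO/10% cremophor in 10 mM HCl, given 1 h before tracer.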

[13] = Drug uptake in P-gp-knockout rat neocortex at 78.7 to 189.8 MBq, iv after 90 mins by PET analysis in presence of 10 mg/kg, po unlabeled compound; type: ADME, organism-based; design: dose 10 mg/kg, route oral; details: in vivo, 1.5 h; method in brief: as §4
[14] = system: Hippocampus; assay: Drug uptake in P-gp-knockout rat hippocampus at 78.7 to 189.8 MBq, iv after 90 mins by PET analysis in presence of 10 mg/kg, po unlabeled compound; type: ADME, organism-based; design: dose 10 mg/kg, route oral; details: in vivo, 1.5 h; method in brief: as §4
[15] = system: Cerebellum; assay: Drug uptake in P-gp-knockout rat cerebellum at 78.7 to 189.8 MBq, iv after 90 mins by PET analysis in presence of 10 mg/kg, po unlabeled compound; type: ADME, organism-based; design: dose 10 mg/kg, route oral; details: in vivo, 1.5 h; method in brief: as §4
[16] = system: Thalamus; assay: Drug uptake in P-gp-knockout rat thalamus at 78.7 to 189.8 MBq, iv after 90 mins by PET analysis; type: ADME, organism-based; details: in vivo, 1.5 h; method in brief: as §4
[17] = Drug uptake in rhesus monkey neocortex at 115.5 MBq, iv after 30 seconds by PET analysis; type: ADME, organism-based, Macaca mulatta; details: in vivo, 0.5 min; method in brief: as §3
[18] = Metabolic stability in P-gp-knockout rat brain assessed as unmetabolized drug level at 330 MBq after 30 min by HPLC chromatogram analysis; type: ADME, tissue-based; details: read-out: Stability
Method in brief: (§5)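 Mdr1a-knockout rat (450 g) given [11C] tracer 330 MBq iv and decapitated at 30 min. Plasma deproteinised with MeCN; half-brain homogenised in 50% aqueous MeCN and deproteinised. Supernatants run on C18 radio-HPLC (MeCN/H2O/TEA 5/5/0.01, 1.5 mL/min). Parent % = parent peak area/total peak area × 100, decay corrected; n = 1.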

[19] = Metabolic stability in P-gp-knockout rat plasma assessed as unmetabolized drug level at 330 MBq after 30 min by HPLC chromatogram analysis; type: ADME, cell-free; details: read-out: Stability; method in brief: as §5
[20] = system: Brain; assay: Ex vivo drug uptake in P-gp-knockout rat brain assessed as retention time at 330 MBq after 30 min by HPLC chromatogram analysis; type: ADME, tissue-based; details: 0.5 h; method in brief: as §5
[21] = system: Brain; assay: Ex vivo drug metabolism in P-gp-knockout rat brain assessed as retention time at 330 MBq after 30 min by HPLC chromatogram analysis; type: ADME, tissue-based; details: 0.5 h; method in brief: as §5
[22] = system: Hippocampus; assay: Drug uptake in P-gp-knockout rat hippocampus at 78.7 to 189.8 MBq, iv after 90 mins by PET analysis; type: ADME, organism-based; details: in vivo, 1.5 h; method in brief: as §4
[23] = Drug uptake in P-gp-knockout rat neocortex at 78.7 to 189.8 MBq, iv after 90 mins by PET analysis; type: ADME, organism-based; details: in vivo, 1.5 h; method in brief: as §4
[24] = Octanol-phosphate buffer partition coefficient, log D of the compound at pH 7.4 by Shake flask method; type: physicochemical
Method in brief: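 [11C]-labelled compound (about 200 000 cpm) in n-octanol and 0.1 M PBS pH 7.4, vortexed 3 min at rt and centrifuged; weighed aliquots of each phase γ-counted, with the organic layer repartitioned until stable. log D = log(cpm/g octanol ÷ cpm/g PBS); triplicate.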

Cc1ncc(OC[C@@]2(c3cccc(F)c3)C[C@H]2C(=O)Nc2ccc(C#N)cn2)c(C)n1
Ratio [1]: 1.76 | Ratio [2]: 1.09 | Ratio [3]: 1.92 | Ki [4]: 0.005 µM | Ki [5]: 0.032 µM

Cc1ncc(OC[C@@]2(c3cccc(F)c3)C[C@H]2C(=O)Nc2ccc(F)cn2)c(CO[11CH3])n1
Drug uptake [6]: Active | Drug uptake [7]: Not Active | Drug uptake [8]: Not Active | Drug uptake [9]: Not Active | Drug uptake [10]: Active | Drug uptake [11]: Active | Drug uptake [12]: Active | Drug uptake [13]: Not Active | Drug uptake [14]: Not Active | Drug uptake [15]: Not Active | Drug uptake [16]: Active | Drug uptake [17]: Active | remaining at 0.5 h [18]: 54% | remaining at 0.5 h [19]: 12% | Retention_time [20]: 5.2 min | Retention_time [21]: 2 min | Drug uptake [22]: Active | Drug uptake [23]: Active | logD [24]: 2.97

From ChEMBL document CHEMBL2424641, “Synthesis and evaluation of novel radioligands for positron emission tomography imaging of the orexin-2 receptor” (J Med Chem, 2013)
